The EternaBench riboswitch data

Tested on: MS2 coat protein
Assay: apparent Kd, MS2 coat protein; higher = weaker binding; RNA-MaP array; FMN 200 µM where present
Summary of the method: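 Designs were transcribed by stalled E. coli RNA polymerase on Illumina sequencing-chip clusters. They were titrated with SNAP-549-labelled MS2 coat protein from 0.7 or 1.5 nM, doubling to 3 µM, without and then with constant ligand. Buffer: 100 mM Tris-HCl pH 7.5, 80 mM KCl, 4 mM MgCl2, BSA, DTT, yeast tRNA, Tween-20. Green signal was normalised to red-channel RNA signal and control-cluster median Fmax. Apparent Kd is the median of filtered per-cluster binding-curve fits.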

[1] = designed as: ON switch for flavin mononucleotide, no ligand
[2] = ligand present: flavin mononucleotide, designed as: ON switch for flavin mononucleotide
[3] = designed as: OFF switch for flavin mononucleotide, no ligand
[4] = ligand present: flavin mononucleotide, designed as: OFF switch for flavin mononucleotide

| Sequence | apparent Kd [1] | apparent Kd [2] | apparent Kd [3] | apparent Kd [4] |
| --- | --- | --- | --- | --- |
| GUGGUCAGACAUGAGGAUCACCCAUGUGGAAUAAAUAAGGAUUAGGAUAUGGAAUAUAGGAUAUACCAGAAGGAAUGGUUGGUG | 97.8 nM | 103 nM |  |  |
| CGUGGUUGGGAGGAUAUGCACGUGAACGCUAUUGUAGAAGGUCCGACAUGAGGAUCACCCAUGUAGGUGUCACG |  |  | 168 nM | 147 nM |
| ACGAAGACACAAAUGUUCCACGGUGCAGAAGGGUCCCUCACAUGAGGAUCACCCAUGUAACUCGGACAGGAUAUGCUCUUGGGA | 47.4 nM | 5.86 nM |  |  |
| GUAGAGUAGUGAGGAUAUACGAGAUCGAUAGAUCGGCGAUCCAUAUAUACAUGAGGAUCACCCAUGUAGAAGGCACUUCUCUAC |  |  | 6.99 nM | 103 nM |
| AAAAAACAUGAGGAUCACCCAUGUAAGGAUAUCUAAAAUAAAAGAAAAAUAAAGAAAAGGAGAAGGUACAAGGA |  |  | 24.5 nM | 35.1 nM |
| AGCUACGUUUCGUAGCAGCUAGGUGAGGAUAUUCAAUUUUUCACAUGAGGAUCACCCAUGUAUGUGAAGAAGGCGCCUAGAAAG | 13.3 nM | 4.77 nM |  |  |
| ACAUCGACAGGAUAUACGUGAGUGGAAAAAGUGUAUCCACUACAUGAGGAUCACCCAUGUAGAAGGGUCGAUGA |  |  | 18.5 nM | 19.8 nM |
| AGGUACAUGAGGAUCACCCAUGUAAGAGCCCUCAUGCGAUGUAGAAGGAUAAUGCGAGAAGAGCUAUAGGAUAUACAUGAGAAA |  |  | 156 nM | 139 nM |
| GGCGAACAGGCUAACAUGAGGAUCACCCAUGUGGACUCAUGGUAGGAUAUGCUGUACAAAGUACAGCAGAAGGGCCGGUGAGCC | 139 nM | 376 nM |  |  |
| UGGAAGAGAAGAGGAUAUCCGUAGAUAACACAUGAGGAUCACCCAUGUAAGAGGGAUAGGUGAUAGGAGAAGGCUUAGAGAGGU |  |  | 15.2 nM | 14.9 nM |
| GAGUGACAUGAGGAUCACCCAUGUGAGGAUAUCGGACGGACCAAAUUAACAACAACCGCGAGAAGGCACAUCGG |  |  | 146 nM | 135 nM |
| ACAAUGUUAGGAUAUCUGAGAAUUAGUCUCGACUAGUCGAAGGAGAAGGAACAUGAGGAUCACCCAUGUAGAUC |  |  | 43.4 nM | 275 nM |
| AAUCCACAUGAGGAUCACCCAUGUGAGGAUAUGUCCAUAUUCGGCAAAUCGGAUAUGGACAGAAGGCACAUAAA |  |  | 32.9 nM | 87.1 nM |
| UUUGUUGUUGUGAGGAUAUCGUUGUUAUUUUGAAACGAGAAGGCACAUGAGGAUCACCCAUGUUUGUUGUUGGU |  |  | 52.1 nM | 195 nM |
| CAGCGCUGUUGAGAGGAUAUGCGGUGAUGGACAUGAGGAUCACCCAUGUUAGCGACAGCAUUACGGUAGAAGGCUCCACAGCUGC | 22.9 nM | 13.8 nM |  |  |
| GGUGCACGCACAGGAUAUCCGGCGAAGCUCGUCGGAGAAGGGUGACAUGAGGAUCACCCAUGUACGUGCAACCCAGUUUGAGAG | 85.2 nM | 31.4 nM |  |  |
| CGUAGGAUCCAGAAGGCAUGAACAUGAGGAUCACCCAUGUGAAAAGACAUGAGGAUAUGGAUCCUACGAAAAGUGCGAAAGCAC | 5.53 nM | 5.47 nM |  |  |
| AAUGAUUGAUUCCACUUAUACAUGAGGAUCACCCAUGUUAUCGAGGAUAUGCAUUAGAGUGUUUAGCAGAAGGCGAUGUAAUUG |  |  | 7.82 nM | 25 nM |
| GUAGCAUACCGAGGAUAUUCCGGGCAUAAAUAAACAUGAGGAUCACCCAUGUGGCGAAAGCCUAGGGAGAAGGCGGAAUGCUAC | 15.2 nM | 13.6 nM |  |  |
| UGGAUCAAUACAGGAUAUGGUGACGCACAUGAGGAUCACCCAUGUCCGCAGCGUGCUAAGCACGCCCAGAAGGGUAUUGAUUCG | 722 nM | 69.4 nM |  |  |
| GUGCAAUGAGGAUAUACGUAGGUGAAAAUCUGUGUGCUCCUACAUGAGGAUCACCCAUGUAGAAGGCAUGUCAC |  |  | 17.1 nM | 28.2 nM |
| GGUACUCAAAGAGUACGGAGUCGAACAUGAGGAUCACCCAUGUAGGAUAUGCUAUUCUUGAAGUUGCAGAAGGACAUGUGCAGC |  |  | 10.9 nM | 11.1 nM |
| UAUAUGUCAGGAUAUCGCAACUGCGCGCGCAAGAAUCAUAACGAGAAGGGACAUGAGGAUCACCCAUGUACACU |  |  | 18.6 nM | 25.7 nM |
| CUGUUGGGCUCAGGAUAUCGGGUUUAACAUGAGGAUCACCCAUGUCGUCUGCGAAAGCAGAAUCACGAGAAGGGAGACCAGCGA | 13.3 nM | 7.53 nM |  |  |
| ACGCCCUGAGGAUAUCUUUUCCCGUACAUGAGGAUCACCCAUGUUUUCCUCCGUGCUUCGAGAGAAGGCAGGCCCA |  |  | 807 nM | 436 nM |
| CGAUAUUAUGCAGGAUAUCUCCCUUGAAUGUGGAGAGAAGGGCAUAGGGAGACAUAAGCCUUAUUACAUGAGGAUCACCCAUGU |  |  | 10.3 nM | 9.31 nM |
| AGUGCCAUGUAGAAGGCAGAUCUGAUUCAGAUCUGAGGAUAUACAUGAGGAUCACCCAUGUAAAUGCACUGCACGAGAGUGCAA |  |  | 12 nM | 43.9 nM |
| GGAGACCUCACAGGAUAUGCUGGACUUUGUCCAGCAGAAGGGUGGACAUGAGGAUCACCCAUGUGGUCUUCCAAAAUAUUUAAU | 728 nM | 139 nM |  |  |

| Sequence | apparent Kd [1] | apparent Kd [2] | apparent Kd [3] | apparent Kd [4] |
| --- | --- | --- | --- | --- |
| GUCCUCAGCGAGGAUAUCGGGCGGGUUUUUGUUUGAGAAGGCGUGACAUGAGGAUCACCCAUGUGGCGCGUGGG |  |  | 51.2 nM | 82.3 nM |
| ACGAGGUCAGGAUAUACGGAGAGAGGGAGUUGGUUAGGGUAACAUGAGGAUCACCCAUGUAGAAGGGACUAGGG |  |  | 48.6 nM | 40.3 nM |
| AAGUAUAAGGGCAUUAAACAUGAGGAUCACCCAUGUACAAUAGAGGAUAUGCAUUUCGGUUUAGAGUAGAAGGUUAGAGAAUAU |  |  | 27.6 nM | 33.7 nM |
| GUUUUUUUUAGUUCAUACUAUAAGAUAGAAGGUGAAAUAUAGACAUGAGGAUCACCCAUGUAAUUCAAGGAUAUGUAGUUACUC | 44.1 nM | 24.8 nM |  |  |
| AGUUACAAACUCAACAUGAGGAUCACCCAUGUACUCUCUUGUAAGGAUAUACAUUCGUAUUGAAAGUAGAAGGUACUAAUUAUG | 69.4 nM | 69.8 nM |  |  |
| UAGUAUAAGGGCAUUAAACAUGAGGAUCACCCAUGUACGAUAGAGGAUAUGCAUUUCAGUUUAGAGUAGAAGGUUAGAGAAUUG |  |  | 39.5 nM | 41.6 nM |
| CUAUUCCGAGGAUAUACAUGAGGAUCACCCAUGUCGGGCCUCCGCGUUUAGCGCCUCAGUAGAAGGCGGGUUUC |  |  | 19.1 nM | 25.4 nM |
| GUCAGCUCGUGAGGAUAUACAACACUGCUUCGGCAGUGUAUUAAGAUUACAUGAGGAUCACCCAUGUAGAAGGCACGAGCUGAU |  |  | 5.01 nM | 6.95 nM |
| GUAGCUAUCGGAGGAUAUUCAUACUGGAAACGGACAUGAGGAUCACCCAUGUGGCGAAAGCCUUGGGAGAAGGUCGAUAGCUAC | 177 nM | 10.1 nM |  |  |
| AUUUUAAUAUAGGAUAUCGAUUUUAUUAUUUAACGAGAAGGAUAAACAUGAGGAUCACCCAUGUGGUAUCAUGG |  |  | 158 nM | 140 nM |
| AUGCCUAAUGAGAAGGUGUAUAUAAAUUAUAUACAAGGAUAUCGGUCAAGCAUGAAAACAUGAGGAUCACCCAUGUUAAGGCAU | 7.57 nM | 6.36 nM |  |  |
| GUUAAACAUGAGGAUCACCCAUGUCAAUGUAGUCGAGGAUAUGGGCAGCUAUGAGGCGUACUAGAAGGCGAAGAGU | 361 nM | 178 nM |  |  |
| UAAAGUUAAGGAGGAUAUUACAUGAGGAUCACCCAUGUAAUGGGCUCGGUGUAAGAAGGCCUUGAGUCGAAGUUUCGGAUAAGG |  |  | 9.05 nM | 18.6 nM |
| CGAGCUGCCAGAGGAUAAUGGACAUGAGGAUCACCCAUGUGUCAGGAUAUGGGUUUCACAUGGACUCAGAAGGGACCAGCCCGA | 107 nM | 30.2 nM |  |  |
| AGAGCCUCGUGAGGAUAUACAUGAGGAUCACCCAUGUAAAUGGAAGAACGGAGGAAACUCCGAAUGUAGAAGGCACGAGGCUCA |  |  | 149 nM | 1240 nM |
| GAUCGCCGUGUCAGGAUAUCUUGUGUACCCACGUUAGAGAAGGGACAUGAGGAUCACCCAUGUACCCUGGUUUU |  |  | 17.6 nM | 19.2 nM |
| GAGAUUUUGUAAGGAUAUACUCUGUGAUGAAGAGUAGAAGGUACUUACAUGAGGAUCACCCAUGUUUAACGAGAUACUAAUCGU | 57 nM | 23.3 nM |  |  |
| AGAUAACACCAGAAGGACAUGAGGAUCACCCAUGUAGGAUAUGGGCAUCACUCGAGAAAGAAACGACCAAAUGGACACGCGGUC | 80.1 nM | 9.46 nM |  |  |
| AGCUACACCCAGAAGGACAUGAGGAUCACCCAUGUAGGAUAUGGGAGACACAGUCCCAUGUAGAGAAAUUACGCUAGUGUAGCG | 102 nM | 46.5 nM |  |  |
| GGCCGUAAUAAGGAUAUCACUAGCUUCGGCUAGUGAGAAGGUAUUACAUGAGGAUCACCCAUGUGGUCAGGCCA |  |  | 279 nM | 730 nM |
| CGAUACAUGAGGGUCUCCCAUGACAUGAGGAUCACCCAUGUGCAGGAUAUACGUGUGAUGGUAUAGUAGAAGGGCACUCUAUGU |  |  | 29.2 nM | 36.9 nM |
| CUAUAGAUAUGAGGAUAUGUAUAUCCAACAUGAGGAUCACCCAUGUUGAUGAUCACGUAUGUAAAGCAGAAGGCAUAUCUAUAG |  | 6.41 nM |  |  |
| GUUUGUUAUUAGAAGGUGCCAGCGAGAGCUGCACAUGAGGAUCACCCAUGUUGUCGGUGACGACGCAAGGAUAUGGUGGUGGAU | 715 nM | 169 nM |  |  |
| AGUCAUACAGGAUAUACAUGAGGAUCACCCAUGUUUAUCCUAAAAUAAAGAUCCUCAUGUAGAAGGGUAUGACA |  |  | 12.8 nM | 12.6 nM |
| UAAUAAUAAUAAUAGCAGAAUUACAUGAGGAUCACCCAUGUAUAGGAUAUCGUCAGGAAUACUGACGAGAAGGAUACAAACUGC |  |  | 17.6 nM | 21.9 nM |
| GGCAAGUCAGGAUAUGCGAAGUCAGGACACACACUGACGAAGCAGAAGGGACAUGAGGAUCACCCAUGUAAGCC |  |  | 31.9 nM | 19.9 nM |
| AAGAAUCAAGGAUAUGCAUGAUACGACAUGAGGAUCACCCAUGUCCUCAUGCGUAUCCUUGCAGAAGGUGAGUAUA |  |  | 13.8 nM | 17.1 nM |
